Data from article PMC3791136 (Journal of the American Chemical Society, 2013).

System: A2780 cells
Assay: Cytotoxicity with ER stress inhibitor salubrinal
Assay type: cell-based
Settings: salubrinal 10 μM
Outline: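 A2780 cells given the test compound alone or co-administered with salubrinal (10 μM, an ER stress inhibitor). IC50 values were compared with and without inhibitor, with cisplatin run alongside.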

## N.N.[Cl][Pt][Cl] [cisplatin]
  effect of salubrinal on toxicity: limited effect
